# Experimental data reported in ChEMBL document CHEMBL1148778, “Synthesis and characterization of nonsteroidal glucocorticoid receptor modulators for multiple myeloma” (J Med Chem, 2007).
# Tests used:
# RPMI-8226 [1] = assay: Antiproliferative activity against human RPMI8226 cells after 4 days; type: functional, cell-based; settings: RPMI-8226, 96 h
# RPMI-8226 [2] = assay: Antiproliferative activity against human RPMI8226 cells after 4 days relative to Dexamethasone; type: functional
# Glucocorticoid receptor [3] = biological target: T1, Glucocorticoid receptor (Homo sapiens, UniProt P04150); assay: Agonist activity at human GR expressed in CV1 cells by GRE activation assay; type: functional, cell-based, CV-1
# T1 sequence (P04150 whole entry): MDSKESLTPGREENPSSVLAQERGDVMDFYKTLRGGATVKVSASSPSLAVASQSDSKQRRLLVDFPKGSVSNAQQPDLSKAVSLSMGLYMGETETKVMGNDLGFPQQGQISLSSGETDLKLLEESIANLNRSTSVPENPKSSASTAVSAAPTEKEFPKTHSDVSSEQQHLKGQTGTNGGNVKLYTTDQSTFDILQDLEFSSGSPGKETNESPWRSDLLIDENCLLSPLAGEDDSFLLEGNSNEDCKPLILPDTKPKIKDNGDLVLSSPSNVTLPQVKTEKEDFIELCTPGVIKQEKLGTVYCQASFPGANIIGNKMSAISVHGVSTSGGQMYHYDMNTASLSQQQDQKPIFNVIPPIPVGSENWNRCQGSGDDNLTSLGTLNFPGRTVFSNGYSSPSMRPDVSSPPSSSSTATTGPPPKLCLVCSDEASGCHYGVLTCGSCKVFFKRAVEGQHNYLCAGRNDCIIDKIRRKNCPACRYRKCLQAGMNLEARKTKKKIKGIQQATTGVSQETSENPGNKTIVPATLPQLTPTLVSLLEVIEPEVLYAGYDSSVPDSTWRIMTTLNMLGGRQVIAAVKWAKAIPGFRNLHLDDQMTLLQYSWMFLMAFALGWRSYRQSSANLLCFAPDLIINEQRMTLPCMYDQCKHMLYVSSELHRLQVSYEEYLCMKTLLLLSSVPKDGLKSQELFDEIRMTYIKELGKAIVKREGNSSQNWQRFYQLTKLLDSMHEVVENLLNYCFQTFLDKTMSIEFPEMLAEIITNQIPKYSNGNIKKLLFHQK
# Glucocorticoid receptor [4] = biological target: T1, Glucocorticoid receptor; assay: Activity at human GR expressed in NHDFneo cells assessed as inhibition of IL-6 production; type: cell-based
# Glucocorticoid receptor [5] = biological target: T1, Glucocorticoid receptor; assay: Binding affinity to GR
# RPMI-8226 [6] = assay: Inhibition of tumor growth in human RPMI8226 cells xenografted nude mouse at 10 mg/kg, po after 4 weeks relative to Dexamethasone; type: functional
# RPMI-8226 [7] = assay: Inhibition of tumor growth in human RPMI8226 cells xenografted nude mouse at 30 mg/kg, po after 4 weeks relative to Dexamethasone; type: functional
# [8] = biological target: T2, Mineralocorticoid receptor (Homo sapiens, UniProt P08235); assay: Binding affinity to MR
# T2 sequence (P08235 whole entry): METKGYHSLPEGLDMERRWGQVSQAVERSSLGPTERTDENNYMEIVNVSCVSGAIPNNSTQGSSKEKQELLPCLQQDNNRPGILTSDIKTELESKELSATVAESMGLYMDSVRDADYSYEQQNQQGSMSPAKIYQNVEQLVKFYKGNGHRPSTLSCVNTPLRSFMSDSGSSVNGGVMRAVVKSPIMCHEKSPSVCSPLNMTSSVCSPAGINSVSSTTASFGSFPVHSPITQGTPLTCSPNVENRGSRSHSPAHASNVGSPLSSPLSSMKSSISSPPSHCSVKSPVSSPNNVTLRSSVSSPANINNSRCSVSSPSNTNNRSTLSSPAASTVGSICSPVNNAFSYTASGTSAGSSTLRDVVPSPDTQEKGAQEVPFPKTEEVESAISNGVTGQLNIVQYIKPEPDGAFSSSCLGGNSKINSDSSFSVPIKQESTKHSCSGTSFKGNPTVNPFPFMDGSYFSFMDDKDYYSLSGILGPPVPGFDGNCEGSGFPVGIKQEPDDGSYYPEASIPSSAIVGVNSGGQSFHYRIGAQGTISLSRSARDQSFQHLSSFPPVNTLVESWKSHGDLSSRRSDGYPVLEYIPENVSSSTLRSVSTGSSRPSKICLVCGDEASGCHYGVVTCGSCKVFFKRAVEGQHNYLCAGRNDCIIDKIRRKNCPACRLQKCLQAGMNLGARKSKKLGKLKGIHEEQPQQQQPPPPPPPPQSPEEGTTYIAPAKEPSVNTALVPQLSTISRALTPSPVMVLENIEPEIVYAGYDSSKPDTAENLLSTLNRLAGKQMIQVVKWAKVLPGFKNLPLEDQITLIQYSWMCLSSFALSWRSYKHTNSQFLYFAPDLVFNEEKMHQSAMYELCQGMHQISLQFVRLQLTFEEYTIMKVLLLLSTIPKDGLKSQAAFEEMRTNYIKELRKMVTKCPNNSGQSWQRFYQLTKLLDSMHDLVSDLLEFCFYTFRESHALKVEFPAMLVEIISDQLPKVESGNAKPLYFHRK
# Outline: (§1)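 Competitive binding assays on PR and MR. Values are means of at least three separate experiments, each with triplicate determinations, ± SEM. A value without SEM comes from a single determination.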
# RPMI-8226 [9] = assay: Inhibition of tumor growth in human RPMI8226 cells xenografted nude mouse at 3 mg/kg, po after 4 weeks relative to Dexamethasone; type: functional
# Androgen receptor = biological target: T3, Androgen receptor (Homo sapiens, UniProt P10275); assay: Binding affinity to AR
# T3 sequence (P10275 whole entry): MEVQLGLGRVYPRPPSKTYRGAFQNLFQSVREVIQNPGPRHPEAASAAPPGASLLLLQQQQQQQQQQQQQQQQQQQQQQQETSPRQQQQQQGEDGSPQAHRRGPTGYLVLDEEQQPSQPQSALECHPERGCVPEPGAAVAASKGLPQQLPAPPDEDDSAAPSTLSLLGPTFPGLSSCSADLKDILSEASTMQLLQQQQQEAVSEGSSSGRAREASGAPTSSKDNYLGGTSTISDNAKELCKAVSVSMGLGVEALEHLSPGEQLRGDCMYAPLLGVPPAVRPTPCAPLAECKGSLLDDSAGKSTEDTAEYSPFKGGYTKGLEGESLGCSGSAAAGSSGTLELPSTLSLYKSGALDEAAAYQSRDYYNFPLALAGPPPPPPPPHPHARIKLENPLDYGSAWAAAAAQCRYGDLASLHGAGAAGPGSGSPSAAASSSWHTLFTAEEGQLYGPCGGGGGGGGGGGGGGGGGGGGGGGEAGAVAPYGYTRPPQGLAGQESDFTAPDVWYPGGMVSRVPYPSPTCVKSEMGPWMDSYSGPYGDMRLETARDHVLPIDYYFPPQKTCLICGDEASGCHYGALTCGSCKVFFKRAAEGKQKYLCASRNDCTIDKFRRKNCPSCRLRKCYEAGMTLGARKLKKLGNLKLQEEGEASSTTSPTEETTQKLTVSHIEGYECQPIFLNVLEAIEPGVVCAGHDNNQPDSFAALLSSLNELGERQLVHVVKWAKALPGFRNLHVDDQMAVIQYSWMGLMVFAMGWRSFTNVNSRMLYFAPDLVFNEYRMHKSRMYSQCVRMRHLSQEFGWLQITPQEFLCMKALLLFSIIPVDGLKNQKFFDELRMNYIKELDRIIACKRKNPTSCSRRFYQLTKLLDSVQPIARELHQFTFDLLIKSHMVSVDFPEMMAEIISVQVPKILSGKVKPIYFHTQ
# Progesterone receptor = biological target: T4, Progesterone receptor (Homo sapiens, UniProt P06401); assay: Binding affinity to PR; outline: as §1
# T4 sequence (P06401 whole entry): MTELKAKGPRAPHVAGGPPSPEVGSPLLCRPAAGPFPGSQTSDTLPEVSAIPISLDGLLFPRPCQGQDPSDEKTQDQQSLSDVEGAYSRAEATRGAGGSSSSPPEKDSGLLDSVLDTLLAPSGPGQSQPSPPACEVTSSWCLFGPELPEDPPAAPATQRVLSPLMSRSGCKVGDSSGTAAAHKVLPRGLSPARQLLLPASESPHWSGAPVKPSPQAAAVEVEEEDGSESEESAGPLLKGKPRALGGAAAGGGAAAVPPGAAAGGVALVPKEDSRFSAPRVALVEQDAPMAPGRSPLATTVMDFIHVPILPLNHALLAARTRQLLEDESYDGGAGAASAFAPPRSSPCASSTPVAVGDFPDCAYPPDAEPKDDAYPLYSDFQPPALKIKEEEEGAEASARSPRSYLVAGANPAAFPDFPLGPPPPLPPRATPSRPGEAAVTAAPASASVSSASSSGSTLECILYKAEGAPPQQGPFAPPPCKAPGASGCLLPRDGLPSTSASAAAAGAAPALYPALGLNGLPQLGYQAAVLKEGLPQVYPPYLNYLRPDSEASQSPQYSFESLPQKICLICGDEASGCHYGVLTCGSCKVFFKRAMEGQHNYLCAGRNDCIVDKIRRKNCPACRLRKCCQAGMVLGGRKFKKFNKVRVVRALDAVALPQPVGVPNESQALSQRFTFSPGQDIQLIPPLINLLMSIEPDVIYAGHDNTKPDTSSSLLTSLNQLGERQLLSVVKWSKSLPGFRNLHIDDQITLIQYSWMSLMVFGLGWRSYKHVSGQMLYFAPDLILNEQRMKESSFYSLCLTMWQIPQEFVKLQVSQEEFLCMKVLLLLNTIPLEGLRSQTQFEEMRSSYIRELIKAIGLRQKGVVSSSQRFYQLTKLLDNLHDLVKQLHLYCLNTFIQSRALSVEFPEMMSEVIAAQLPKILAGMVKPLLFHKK
# Glucocorticoid receptor [10] = biological target: T1, Glucocorticoid receptor; assay: Antagonist activity at human GR expressed in CV1 cells by GRE activation assay; type: functional, cell-based, CV-1
Structure (SMILES),IC50 (RPMI-8226 [1]) [nM],EC50 (Glucocorticoid receptor [3]) [nM],IC50 (Glucocorticoid receptor [4]) [nM],EC50 (Glucocorticoid receptor [10]) [nM],Efficacy (RPMI-8226 [2]) [%],further results
COc1c(O)ccc2c1-c1ccc3c(c1/C(=C/c1sccc1C#N)O2)C(C)=CC(C)(C)N3,14,0.2,0.8,,87,
CC/C=C(\C)c1ccsc1/C=C1\Oc2ccc(O)c(OC)c2-c2ccc3c(c21)C(C)=CC(C)(C)N3,22,0.5,6.1,,94,Ki (Glucocorticoid receptor [5]): 4.4 nM; Ki [8]: 42 nM; Ki (Androgen receptor): 346 nM; Ki (Progesterone receptor): 57 nM
COc1c(O)ccc2c1-c1ccc3c(c1/C(=C/c1sccc1C(=O)N1CCCCC1)O2)C(C)=CC(C)(C)N3,16,0.3,1,,95,
COC(=O)c1ccsc1/C=C1\Oc2ccc(O)c(OC)c2-c2ccc3c(c21)C(C)=CC(C)(C)N3,27,1.4,1.8,,95,
COc1c(O)ccc2c1-c1ccc3c(c1/C(=C/c1sccc1/C(C)=N/O)O2)C(C)=CC(C)(C)N3,9.9,5,1.1,,96,Ki (Glucocorticoid receptor [5]): 0.6 nM; Ki [8]: 21 nM; Ki (Androgen receptor): 290 nM; Ki (Progesterone receptor): 790 nM
C[C@@H]1C[C@H]2[C@@H]3CCC4=CC(=O)C=C[C@]4(C)[C@@]3(F)[C@@H](O)C[C@]2(C)[C@@]1(O)C(=O)CO [DEXAMETHASONE],6.5,,,,100,
COc1c(O)ccc2c1-c1ccc3c(c1/C(=C/c1sccc1COCCO)O2)C(C)=CC(C)(C)N3,22,1.6,1,,98,
COc1c(O)ccc2c1-c1ccc3c(c1/C(=C/c1sccc1CNCC(F)(F)F)O2)C(C)=CC(C)(C)N3,18,0.5,0.9,,96,
COc1c(O)ccc2c1-c1ccc3c(c1/C(=C/c1sccc1C(=O)C1CCCCC1)O2)C(C)=CC(C)(C)N3,,,,0.4,,
COc1c(O)ccc2c1-c1ccc3c(c1/C(=C/c1sccc1C(C)=O)O2)C(C)=CC(C)(C)N3,16,0.6,0.3,,95,
CCO/N=C(\C)c1ccsc1/C=C1\Oc2ccc(O)c(OC)c2-c2ccc3c(c21)C(C)=CC(C)(C)N3,16,0.4,0.5,1.9,98,

# Second part, led by results:
IC50 (RPMI-8226 [1]) [nM],EC50 (Glucocorticoid receptor [3]) [nM],IC50 (Glucocorticoid receptor [4]) [nM],EC50 (Glucocorticoid receptor [10]) [nM],Structure (SMILES),Efficacy (RPMI-8226 [2]) [%],further results
,,,0.3,COc1c(O)ccc2c1-c1ccc3c(c1/C(=C/c1sccc1C(O)C(F)(F)F)O2)C(C)=CC(C)(C)N3 (racemic),,Ki (Glucocorticoid receptor [5]): 1.4 nM; Efficacy (RPMI-8226 [6]): 89%; Efficacy (RPMI-8226 [7]): 97%; Ki [8]: 670 nM; Efficacy (RPMI-8226 [9]): 52%; Ki (Androgen receptor): 1900 nM; Ki (Progesterone receptor): 1780 nM
,,,1.4,COc1c(O)ccc2c1-c1ccc3c(c1/C(=C/c1sccc1C(O)C(F)(F)F)O2)C(C)=CC(C)(C)N3 (stereo in doubt; (-)-15),,
,,,0.2,"COc1c(O)ccc2c1-c1ccc3c(c1/C(=C/c1sccc1C(O)C(F)(F)F)O2)C(C)=CC(C)(C)N3 (single isomer, unassigned; (+))",,
,,,0.6,CCCCC(O)c1ccsc1/C=C1\Oc2ccc(O)c(OC)c2-c2ccc3c(c21)C(C)=CC(C)(C)N3 (racemic),,
,,,1.3,COc1c(O)ccc2c1-c1ccc3c(c1/C(=C/c1sccc1C(C)O)O2)C(C)=CC(C)(C)N3 (racemic),,Ki (Glucocorticoid receptor [5]): 1.2 nM; Ki [8]: 410 nM; Ki (Androgen receptor): 1530 nM; Ki (Progesterone receptor): 2290 nM
